Measured values reported in ChEMBL document CHEMBL1141826, “From a phagostimulant natural product to semisynthetic antifeedants against Spodoptera littoralis larvae: chemical transformations of the neoclerodane diterpenoid scutegalin B” (J Nat Prod, 1999).

Assays:
Spodoptera littoralis [1] = experiment: Phagostimulant activity against sixth stadium larvae of Spodoptera littoralis assessed as antifeedant index at 100 ppm after 16 hrs; assay type: functional
In short: (§1)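 Choice test: sixth-stadium larvae were starved 4 h and each placed in a Petri dish with two sucrose-treated glass-fiber disks (100 μL 0.05 M, 2.1 cm), one a control and one carrying compound at 100 ppm. Disks were reweighed, and index = [(C−T)/(C+T)]×100 from weights eaten. Negative values mean phagostimulation. 10 replications; Wilcoxon signed-ranks test, P<0.05.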

Spodoptera littoralis [2] = experiment: Antifeedant activity against sixth stadium larvae of Spodoptera littoralis assessed as antifeedant index at 100 ppm after 16 hrs; assay type: functional; in short: as §1
Spodoptera littoralis [3] = experiment: Antifeedant activity against sixth stadium larvae of Spodoptera littoralis after 16 hrs; assay type: functional, organism-based
In short: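 No-choice feeding test: glass-fiber disks (2.1 cm) made palatable with 100 μL 0.05 M sucrose, then treated with 100 μL of test solution at 1, 10, 100 or 1000 ppm and offered to S. littoralis larvae. Ended at 16 h, when 50% of control disks were consumed. Disks were reweighed, and EC50 for 50% reduction in feeding was estimated relative to the sucrose control. 10 replications per concentration.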

Structure (SMILES): CC(=O)OCC[C@H](CC[C@@]1(C)[C@H](C)[C@@H](OC(C)=O)[C@H](OC(C)=O)[C@]23[C@@H]1C[C@H](C[C@]21CO1)O[C@@H]3O)COC(C)=O
- Activity (Spodoptera littoralis [1]): -38.8%

Structure (SMILES): CC(=O)OCC[C@H](CC[C@@]1(C)[C@H](C)[C@@H](OC(C)=O)[C@H](OC(C)=O)[C@]23C(=O)O[C@H](C[C@H]12)C[C@]31CO1)COC(C)=O
- Activity (Spodoptera littoralis [1]): -27.4%

Structure (SMILES): C/C=C(\C)C(=O)O[C@H]1O[C@@H]2C[C@@H]3[C@@](C)(CC[C@@H](CCOC(C)=O)COC(C)=O)[C@H](C)[C@@H](OC(C)=O)[C@H](OC(C)=O)[C@]13[C@@]1(CO1)C2
- Activity (Spodoptera littoralis [1]): -0.4%

Structure (SMILES): CC(=O)O[C@@H]1C[C@@H]2[C@@](C)(CC[C@H]3CCOC3=O)[C@H](C)[C@@H](OC(C)=O)[C@H](OC(C)=O)[C@@]2(C=O)[C@@]2(CO2)C1
- Activity (Spodoptera littoralis [2]): 17.2%

Structure (SMILES): CO[C@H]1O[C@@H]2C[C@@H]3[C@@](C)(CC[C@H]4CCOC4=O)[C@H](C)[C@@H](OC(C)=O)[C@H](OC(C)=O)[C@]13[C@@]1(CO1)C2
- Activity (Spodoptera littoralis [1]): -29.5%

Structure (SMILES): CC(=O)O[C@@H]1[C@@H](C)[C@](C)(CC[C@H]2CCOC2=O)[C@H]2C[C@@H]3C[C@]4(CO4)[C@]2([C@@H](O)O3)[C@H]1O
- EC50 (Spodoptera littoralis [3]): 51 ppm
- Activity (Spodoptera littoralis [2]): 67%

Structure (SMILES): CC(=O)O[C@H]1C(=O)[C@@H](C)[C@](C)(CC[C@H]2CCOC2=O)[C@H]2C[C@@H]3C[C@]4(CO4)[C@@]21C(=O)O3
- EC50 (Spodoptera littoralis [3]): > 1000 ppm
- Activity (Spodoptera littoralis [2]): 44.1%

Structure (SMILES): CC(=O)O[C@@H]1[C@@H](C)[C@](C)(CC[C@H]2CCOC2=O)[C@H]2C[C@@H]3C[C@]4(CO4)[C@]2([C@@H](OC(=O)C(C)C)O3)[C@H]1O
- EC50 (Spodoptera littoralis [3]): > 1000 ppm
- Activity (Spodoptera littoralis [2]): 37.5%

Structure (SMILES): C/C=C(\C)C(=O)O[C@H]1O[C@@H]2C[C@@H]3[C@@](C)(CC[C@H]4CCOC4=O)[C@H](C)C(=O)[C@H](OC(C)=O)[C@]13[C@@]1(CO1)C2
- EC50 (Spodoptera littoralis [3]): 350 ppm
- Activity (Spodoptera littoralis [2]): 36.5%

Structure (SMILES): CC(=O)O[C@@H]1[C@@H](C)[C@](C)(CC[C@H]2CCOC2=O)[C@H]2C[C@@H](OC(=O)C(C)C)C[C@]3(CO3)[C@]2(C=O)[C@H]1OC(C)=O
- Activity (Spodoptera littoralis [1]): -10%

Structure (SMILES): C/C=C(\C)C(=O)O[C@H]1O[C@@H]2C[C@@H]3[C@@](C)(CC[C@H](CO)CCO)[C@H](C)[C@@H](OC(C)=O)[C@H](OC(C)=O)[C@]13[C@@]1(CO1)C2
- Activity (Spodoptera littoralis [2]): 18.8%

Structure (SMILES): C/C=C(\C)C(=O)O[C@H]1O[C@@H]2C[C@@H]3[C@@](C)(CC[C@H]4CCOC4=O)[C@H](C)[C@@H](O)[C@H](OC(C)=O)[C@]13[C@@]1(CO1)C2
- EC50 (Spodoptera littoralis [3]): > 1000 ppm
- Activity (Spodoptera littoralis [2]): 29.3%

Structure (SMILES): C/C=C(\C)C(=O)O[C@H]1O[C@@H]2C[C@@H]3[C@@](C)(CC[C@H]4CCOC4=O)[C@H](C)[C@@H](OC(C)=O)[C@H](O)[C@]13[C@@]1(CO1)C2
- EC50 (Spodoptera littoralis [3]): > 1000 ppm
- Activity (Spodoptera littoralis [2]): 18.6%

Structure (SMILES): CC(=O)O[C@@H]1[C@@H](C)[C@](C)(CC[C@H]2CCOC2=O)[C@H]2C[C@@H]3C[C@]4(CO4)[C@]2([C@@H](O)O3)[C@H]1OC(C)=O
- EC50 (Spodoptera littoralis [3]): > 1000 ppm
- Activity (Spodoptera littoralis [2]): 34%

Structure (SMILES): CC(=O)OC1O[C@@H]2C[C@@H]3[C@@](C)([C@@H]4C[C@H]5C=CO[C@H]5O4)[C@H](C)C[C@H](OC(C)=O)[C@]13[C@@]1(CO1)C2 (some centres not stated) [JODRELLIN A]
- Activity (Spodoptera littoralis [2]): 92%

Structure (SMILES): CC(=O)O[C@H]1C[C@@H](C)[C@](C)([C@@H]2C[C@H]3C=CO[C@H]3O2)[C@H]2C[C@@H]3C[C@]4(CO4)[C@]12C(OC(=O)C(C)C)O3 (some centres not stated) [JODRELLIN B]
- Activity (Spodoptera littoralis [2]): 100%

Structure (SMILES): C/C=C(\C)C(=O)O[C@H]1C[C@H](C)[C@](C)([C@@H](O)CC2=CC(=O)OC2)[C@H]2CCC[C@]3(CO3)[C@]12COC(C)=O [SCUTALPIN C]
- EC50 (Spodoptera littoralis [3]): < 1 ppm
- Activity (Spodoptera littoralis [2]): 96.8%

Structure (SMILES): C/C=C(\C)C(=O)O[C@H]1O[C@@H]2C[C@@H]3[C@@](C)(CC[C@H]4CCO[C@H]4O)[C@H](C)[C@@H](O)[C@H](OC(C)=O)[C@]13[C@@]1(CO1)C2 [SCUTEGALIN B]
- EC50 (Spodoptera littoralis [3]): 870 ppm
- Activity (Spodoptera littoralis [1]): -27%
